Records with an inconclusive call do not appear. The source made the active and inactive calls.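 How the source made its calls, unless noted: active means inhibition over a set limit, the all-compound mean plus 3 SD, in both replicate runs; inconclusive means over that limit in just one replicate run; inactive means at or under that limit in both runs.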
Assays:
[1] = S. cerevisiae growth inhibition in permissive medium (OD615), pilot counter-assay for S. cerevisiae lifespan shortening project, permissive growth control (AID 705;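 active means growth inhibition above 25% in both replicates, a cutoff set 3 SD above the mean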); settings: OD615, 24 h, at 10 µM, stronger effect = higher value
How it was run: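 Test system: Saccharomyces cerevisiae strain carrying genetically modified DeaD replicative-lifespan system; buffer or medium: SC raffinose/galactose permissive medium; dosing: one dose 10 µM, DMSO 0.25% final; times: 24 h exposure, 30 °C; measured by: OD at 615 nm; read-out basis: growth inhibition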

[2] = S. cerevisiae growth inhibition in restrictive medium, OD615, pilot screen, restrictive growth control, yeast lifespan reduction project (AID 706;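 active means growth inhibition above a set limit, 3 SD over mean compound inhibition, in both replicates, cut at about 43% in these data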;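 further: modified DeaD lifespan yeast strain shifted to restrictive glucose medium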); settings: OD615, 48 h, at 10 µM, stronger effect = higher value
How it was run: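 material = engineered S. cerevisiae DeaD strain | buffer or medium = glucose-based CSMM-D restrictive medium | dosing = one concentration, 10 µM final, 0.25% DMSO | schedule = 4 h pre-growth plus 48 h compound exposure, 30 °C | detection = OD615 absorbance reading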

[3] = doxorubicin toxicity protection in MRP-1 cells – H69AR cells, CellTiter-Glo, duplicate, MRP-1 activator project, pilot screen (AID 807;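 active means viability increase at or above a cutoff of the median across tested compounds plus 3 SD, cut at about 8.5% in these data, passing the limit was not always enough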;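 further: compound pretreatment 18-22 h then 72 h combined with doxorubicin; 0% = doxorubicin alone and 100% = vehicle without doxorubicin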); settings: H69AR viability with doxorubicin, CellTiter-Glo luminescence; at 10 µM; stronger effect = higher value
[4] = viability of HCT116 without oncogenic beta-catenin – human colon tumor cells, pilot screen (AID 823;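 active means cell viability at or below a set limit in both duplicate runs, the limit being the all-compound median minus 4 SD, cut at about 23% in these data, passing the limit was not always enough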;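 further: 0% = wells killed by 20 µM Hyamine and 100% = untreated DMSO cell wells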); settings: HCT116 beta-catenin knockout viability, CellTiter-Glo, 60 h; at 10 µM; stronger effect = lower value
[5] = viability of PTEN-null HCT116 cells – cell-based, HCT116 clonal line, CellTiter-Glo, pilot screen (AID 824;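 active means viability at or below 27.92% in each of two runs, the all-compound median minus 4 SD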;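 further: 0% = 20 µM Hyamine control and 100% = vehicle cell control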); settings: HCT116 PTEN-deleted viability, 60 h, at 10 µM, stronger effect = lower value
[6] = RAM pathway blockade in budding yeast – dse1pr::URA3 reporter, 5-FOA selection, pilot screen (AID 869);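 further: 0% = DMSO wells with no growth and 100% = 10 µM 1-NA-PP1 with full growth; RAM network block rescues cells from 5-FOA so hits raise OD615 growth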; settings: S. cerevisiae dse1pr::URA3 5-FOA growth, OD615, 2 d, at 10 µM, stronger effect = higher value
[7] = RAM signaling pathway blockade in yeast – S. cerevisiae, Pdr1DBD-CYC8 efflux-inhibited sensitized strain, primary screen (AID 1298;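 active means RAM network inhibition above 8.4% in each of two replicates, 3 SD over the compound average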;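 further: 0% = DMSO untreated cells without growth and 100% = 10 µM 1-NA-PP1 full growth; higher means more yeast growth rescued from 5-FOA killing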); settings: S. cerevisiae cbk1-as DSE1-URA3 strain, 5-FOA growth OD615, 2 d; at 50 µM; stronger effect = higher value
[8] = Coupled enzyme confirmation of inhibitors against recombinant Mtb PanC (AID 375; call rule not given here); settings: coupled enzyme assay
[9] = biological target: Pantothenate synthetase (Mycobacterium tuberculosis (strain ATCC 25618 / H37Rv)) (UniProt P9WIL5); assay: as above; settings: coupled enzyme assay; at 10 µM, stronger effect = higher value
Pantothenate synthetase (Mycobacterium tuberculosis (strain ATCC 25618 / H37Rv)), sequence (P9WIL5 whole entry, looked up): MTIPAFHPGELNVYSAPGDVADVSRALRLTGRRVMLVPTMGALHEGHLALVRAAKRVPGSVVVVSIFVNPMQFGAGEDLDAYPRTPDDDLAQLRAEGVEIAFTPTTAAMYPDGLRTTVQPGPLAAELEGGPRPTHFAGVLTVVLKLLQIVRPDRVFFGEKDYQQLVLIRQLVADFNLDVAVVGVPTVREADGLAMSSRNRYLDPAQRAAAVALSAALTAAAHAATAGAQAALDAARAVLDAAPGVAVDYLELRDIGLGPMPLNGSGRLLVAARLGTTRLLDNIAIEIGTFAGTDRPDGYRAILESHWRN

[10] = measured here: coupling enzymes IC50 repeat trials unless noted

Cn1c(O)c(C=NCCOc2ccc(Cl)cc2)c(=O)n(C)c1=O
inactive: growth inhibition [1] 4% | growth inhibition [2] 0.245% | viability increase [3] 2.29% | viability [4] 93.2% | viability [5] 93.7% | inhibition [6] 1.06% | RAM network inhibition [7] 4.1%

Cc1c(C(=O)N2CCC3(CC2)OCCO3)oc2ccc(S(=O)(=O)N3CCOCC3)cc12
inactive: growth inhibition [1] -9.41% | growth inhibition [2] -18.4% | viability increase [3] -1.67% | viability [5] 98.4% | inhibition [6] 1.09% | RAM network inhibition [7] 1.19%

CN1CCN(CCC(C#N)(c2ccccc2)c2ccccc2)CC1
inactive: growth inhibition [1] -19.9% | growth inhibition [2] -7.5% | viability increase [3] -2.94% | viability [4] 87% | inhibition [6] 1.81% | RAM network inhibition [7] 0.63%

O=C(CN1CC(c2ccccc2)CC1=O)NCc1ccc(F)cc1 (centres undefined)
inactive: growth inhibition [1] -10.3% | growth inhibition [2] 12.3% | viability increase [3] 0.06% | viability [4] 103% | viability [5] 103% | inhibition [6] 2.63% | RAM network inhibition [7] -0.21%

COc1cccc(N2C(=O)CC(=O)NC2=O)c1
inactive: growth inhibition [1] -5.82% | growth inhibition [2] -6.37% | viability increase [3] -0.55% | viability [5] 108% | inhibition [6] 1.5% | RAM network inhibition [7] 1.99%

FC(F)(F)/C(=N\P(=S)(N1CCOCC1)N1CCOCC1)N1CCOCC1
inactive: growth inhibition [1] 6.63% | growth inhibition [2] -10.3% | viability increase [3] -1.97% | viability [4] 94.9% | inhibition [6] 1.79% | RAM network inhibition [7] 5.4%

COc1ccccc1N=Cc1c(O)n(C)c(=O)n(C)c1=O
inactive: growth inhibition [1] -6.69% | growth inhibition [2] 1.98% | viability increase [3] 0.23% | viability [4] 87.1% | viability [5] 99.6% | inhibition [6] -0.295% | RAM network inhibition [7] 2.71%

CCCOc1ccccc1C1SCC(=O)Nc2c1c(=O)[nH]n2C(C)CCC (centres undefined)
inactive: growth inhibition [1] -9.65% | growth inhibition [2] -5.25% | viability increase [3] 1.02% | viability [4] 94% | inhibition [6] 1.6% | RAM network inhibition [7] 1.25%

COc1cc2c(cc1OC)C(C(=O)N1CCC3(CC1)OCCO3)C(c1ccccc1F)N(C)C2=O (centres undefined)
inactive: growth inhibition [1] -3.76% | growth inhibition [2] 12% | viability increase [3] -3.17% | viability [5] 84.3% | inhibition [6] 1.23% | RAM network inhibition [7] 0.57%

O=C(CN1CC(c2ccccc2)CC1=O)Nc1ccccc1 (centres undefined)
inactive: growth inhibition [1] -20.4% | growth inhibition [2] -12.7% | viability increase [3] -1.8% | viability [4] 106% | viability [5] 95.4% | inhibition [6] 1.06% | RAM network inhibition [7] 4.01%

Cc1nn(C2CCOC(C)(C)C2)c2c1C(c1ccc3c(c1)OCO3)SCC(=O)N2 (centres undefined)
inactive: growth inhibition [1] 7.63% | growth inhibition [2] 14.5% | viability increase [3] -0.34% | viability [4] 97% | inhibition [6] 0.985% | RAM network inhibition [7] 1.2%

COCCOC(=O)C1=C(N)OC(C)=C(C(=O)OC)C12C(=O)Nc1ccccc12 (centres undefined)
inactive: growth inhibition [1] -5.22% | growth inhibition [2] -5.97% | viability increase [3] -4.28% | viability [5] 93% | inhibition [6] 2.54% | RAM network inhibition [7] 3.95%

CN1CCN(c2ccc(NC(=O)C(C)(C)C)cc2)CC1
inactive: growth inhibition [1] -17.9% | growth inhibition [2] 6% | viability increase [3] -1.56% | viability [4] 94.8% | inhibition [6] 1.54% | RAM network inhibition [7] 5.29%

O=C(Cc1ccc(Br)cc1)N1CCN(Cc2ccccc2)CC1
inactive: growth inhibition [1] -2.42% | growth inhibition [2] -2.88% | viability increase [3] -1.69% | viability [5] 72.7% | inhibition [6] 1.23% | RAM network inhibition [7] 5.41%

CCc1sc(C(=O)N2CCC3(CC2)OCCO3)cc1Br
inactive: growth inhibition [1] -7.48% | growth inhibition [2] -12.2% | viability increase [3] -2% | viability [5] 100% | inhibition [6] 0.935% | RAM network inhibition [7] 1.59%

COc1cc(C2SCC(=O)Nc3c2c(=O)[nH]n3C2CCCCCC2)cc(OC)c1OC (centres undefined)
inactive: growth inhibition [1] -22.7% | growth inhibition [2] -4.26% | viability increase [3] -2.62% | viability [4] 92.6% | inhibition [6] 2.39% | RAM network inhibition [7] 2.76%

CN(C)C1(c2nnnn2-c2ccc(Cl)cc2)CCCCC1
inactive: growth inhibition [1] -14.4% | growth inhibition [2] -18.1% | viability increase [3] 0.76% | viability [4] 86.2% | viability [5] 76.3% | inhibition [6] 2.52% | RAM network inhibition [7] 3.64%

CCOC(=O)c1cncn1C(C)c1ccccc1 (centres undefined)
inactive: growth inhibition [1] -15.6% | growth inhibition [2] 1.2% | viability increase [3] -2.02% | viability [4] 102% | inhibition [6] 0.145% | RAM network inhibition [7] 3.01%

COc1ccc(CC2C(=O)NC(=O)N(c3ccccc3)C2=O)c(OC)c1 (centres undefined)
inactive: growth inhibition [1] -13.5% | growth inhibition [2] 0.545% | viability increase [3] -1.2% | viability [4] 89.6% | viability [5] 96.9% | inhibition [6] -0.495% | RAM network inhibition [7] 0.67%

COc1ccc(C2C(C(=O)N3CCC4(CC3)OCCO4)CC(=O)N2c2ccc(OC)cc2)cc1 (centres undefined)
inactive: growth inhibition [1] -8.58% | growth inhibition [2] -2.57% | viability increase [3] -3.2% | viability [5] 103% | inhibition [6] 1% | RAM network inhibition [7] 5.09%

CCOC(=O)c1c(C)n(Cc2ccccc2)c2ccc(OCC(O)Cn3nc(C)nc3C)cc12 (centres undefined)
inactive: growth inhibition [1] -0.525% | growth inhibition [2] 19.9% | viability increase [3] -0.16% | viability [4] 82.7% | viability [5] 88.3% | inhibition [6] -0.42% | RAM network inhibition [7] 0.63%

CC(C)NS(=O)(=O)c1ccc(OCC(=O)N2CCN(C)CC2)cc1
inactive: growth inhibition [1] -11.8% | growth inhibition [2] -2.15% | viability increase [3] -0.3% | viability [4] 96.3% | viability [5] 102% | inhibition [6] 1.13% | RAM network inhibition [7] 3.6%

Cc1cc(OCC(=O)NC2CCS(=O)(=O)C2)c2c3c(c(=O)oc2c1)CCC3 (centres undefined)
inactive: growth inhibition [1] -13.3% | growth inhibition [2] -15.4% | viability increase [3] -5.3% | viability [4] 87.2% | inhibition [6] 1.55% | RAM network inhibition [7] 2.75%

Cc1ccc(Cn2ccc(NC(=O)c3cc(-c4ccc(Cl)cc4)on3)n2)cc1
> 100 µM: IC50 [8, 10]
inactive: outcome [9]

Cn1c(O)c(C=Nc2ccc(Cl)cc2)c(=O)n(C)c1=O
inactive: growth inhibition [1] -7.12% | growth inhibition [2] -0.49% | viability increase [3] -0.57% | viability [4] 96.2% | viability [5] 93.7% | inhibition [6] 0.685% | RAM network inhibition [7] 4.04%

CCCCCCn1c(=O)c(C(=O)Nc2ccncc2)c(O)c2ccccc21
active: growth inhibition [1] 93.5% | growth inhibition [2] 97.4%
inactive: viability increase [3] -7.48% | inhibition [6] -0.885% [strain carries analog-sensitive mutant Cbk1 kinase] | RAM network inhibition [7] -1.58%

CC1(C)CC(n2[nH]c(=O)c3c2NC(=O)CSC3c2ccc(F)cc2)CCO1 (centres undefined)
inactive: growth inhibition [1] -12.3% | growth inhibition [2] -25.8% | viability increase [3] -2.67% | viability [4] 95.8% | inhibition [6] -0.28% | RAM network inhibition [7] 4.89%

CC(C)(C)C1CCc2onc(C(=O)Nc3cnn(Cc4ccc(F)cc4)c3)c2C1 (centres undefined)
> 100 µM: IC50 ([8]; measured here: coupling enzymes IC50 repeat trials) | IC50 ([8]; measured here: coupling enzymes counter-screen IC50)

Cc1nc2ccc(Cl)cn2c1P(=S)(N1CCOCC1)N1CCOCC1
inactive: growth inhibition [1] -10.4% | growth inhibition [2] 4.46% | viability increase [3] -2.81% | viability [4] 99.8% | inhibition [6] 0.175% | RAM network inhibition [7] 5.03%

Cc1ccc(-n2nc(C)c3c2NC(=O)CSC3c2ccc3c(c2)OCO3)cc1 (centres undefined)
inactive: growth inhibition [1] -3.05% | growth inhibition [2] 2.3% | viability increase [3] 0.35% | viability [4] 89.9% | viability [5] 96.3% | inhibition [6] 0.385% | RAM network inhibition [7] 1.16%

CC12CN3CC(C)(CN(C1)C3c1ccco1)C2=O (centres undefined)
inactive: growth inhibition [1] -8.88% | growth inhibition [2] -8.04% | viability increase [3] -0.55% | viability [4] 95.6% | viability [5] 99.6% | inhibition [6] 2.1% | RAM network inhibition [7] 2.07%

Cc1ccc(Cn2ccc(NC(=O)c3cc(-c4ccc(Br)cc4)on3)n2)cc1
> 100 µM: IC50 [8, 10]
inactive: outcome [9]

CC1(C)CN=C(Nc2ccc(F)c(F)c2)S1
inactive: growth inhibition [1] -7.04% | growth inhibition [2] -4.74% | viability increase [3] 0.98% | viability [4] 111% | viability [5] 101% | inhibition [6] 0.8% | RAM network inhibition [7] 6.13%

Cc1cc(Br)ccc1N1C(=O)CC(=O)NC1=O
inactive: growth inhibition [1] -12.1% | growth inhibition [2] 7.12% | viability increase [3] -0.25% | viability [4] 93.4% | viability [5] 95.3% | inhibition [6] 0.535% | RAM network inhibition [7] 0.67%

Cc1ccc2cccc(OC(=O)N(C)c3ccccc3)c2n1
inactive: growth inhibition [1] -4.06% | growth inhibition [2] -4.96% | viability increase [3] -0.64% | viability [4] 95.5% | viability [5] 87.5% | inhibition [6] 1.67% | RAM network inhibition [7] 1.8%

O=c1cccc2n1CC1CC2CN(Cc2ccc3c(c2)OCO3)C1 (centres undefined)
inactive: growth inhibition [1] -5.27% | growth inhibition [2] 2.45% | viability increase [3] -2.71% | viability [4] 98.1% | viability [5] 94.6% | inhibition [6] 0.6% | RAM network inhibition [7] -0.2%

COc1ccc(C2C(C(=O)N3CCC4(CC3)OCCO4)c3cc(OC)c(OC)cc3C(=O)N2C)cc1 (centres undefined)
inactive: growth inhibition [1] -15.2% | growth inhibition [2] -29% | viability increase [3] -2.58% | viability [4] 98% | viability [5] 99.4% | inhibition [6] 1.61% | RAM network inhibition [7] 0.93%

COC(=O)C(O)(c1ccc(N(C)S(=O)(=O)c2ccccc2)cc1)C(F)(F)F (centres undefined)
inactive: growth inhibition [1] -3.52% | growth inhibition [2] 2.86% | viability increase [3] 1.65% | viability [4] 98.8% | viability [5] 108% | inhibition [6] 1.2% | RAM network inhibition [7] 0.9%

CC12CN3CC(C)(CN(C1)C3c1cccnc1)C2=O (centres undefined)
inactive: growth inhibition [1] -9.24% | growth inhibition [2] 7.5% | viability increase [3] -0.3% | viability [4] 103% | viability [5] 100% | inhibition [6] 1.14% | RAM network inhibition [7] 9%
